Source: paper PMC11751479 (Nature Communications, 2025)

Experiments:
Assay in all cases: HPLC assay, Michaelis-Menten regression
Type in all cases: biochemical, Cistanche tubulosa
CtUGT85AF12 = details: read-out: apparent KM; UDP-glucose donor; optimal conditions (supplement)
Method in brief: (§1)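 Recombinant enzyme is expressed in E. coli and purified. Kinetic reactions follow supplementary methods. They are stopped with a double volume of methanol and centrifuged at 12,000 × g for 30 min, and the supernatant is analysed by HPLC. Kinetic constants come from nonlinear Michaelis-Menten regression.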

CtUGT85A191 = details: read-out: apparent KM; UDP-glucose donor; optimal conditions (supplement)
Method in brief: as §1

CtUGT79G13 = details: UDP-rhamnose donor; optimal conditions (supplement)
CtUGT73EV1 = details: UDP-glucose donor; optimal conditions (supplement)

OCCc1ccc(O)cc1 [compound 9, tyrosol]
Km (CtUGT85AF12): 9.92 ± 2.2 µM | Km (CtUGT85A191): 138 ± 22.7 µM

OCCc1ccc(O)c(O)c1 [compound 10, hydroxytyrosol]
Km (CtUGT85AF12): 75.7 ± 12 µM | Km (CtUGT85A191): 288 ± 36.8 µM

O=C(/C=C/c1ccc(O)c(O)c1)O[C@H]1[C@H](O)[C@@H](O)[C@H](OCCc2ccc(O)c(O)c2)O[C@@H]1CO [compound 18, calA]
Km (CtUGT79G13): 77.8 ± 6.1 µM

C[C@@H]1O[C@@H](O[C@@H]2[C@@H](O)[C@H](OCCc3ccc(O)c(O)c3)O[C@H](CO)[C@H]2OC(=O)/C=C/c2ccc(O)c(O)c2)[C@H](O)[C@H](O)[C@H]1O [compound 20, acteoside]
Km (CtUGT73EV1): 135 ± 24.1 µM
